# According to PubChem BioAssay:
# Active and inactive are the calls of the source.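 How the source made its calls, unless noted: active means current rise at least 3 SD above the untreated control mean in each of two repeat wells; inactive means the rest.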
# Tests used:
# [1] = target: Potassium voltage-gated channel subfamily KQT member 1 (Homo sapiens) (UniProt P51787); test: KCNQ1 channel current potentiators, confirmation, orthogonal assay for KCNQ1 potentiator project, IonWorks patch clamp, KCNQ1-CHO cells (AID 493184); details: automated patch clamp current, at 10 µM
# Sequence of Potassium voltage-gated channel subfamily KQT member 1 (Homo sapiens) (P51787 whole entry, looked up): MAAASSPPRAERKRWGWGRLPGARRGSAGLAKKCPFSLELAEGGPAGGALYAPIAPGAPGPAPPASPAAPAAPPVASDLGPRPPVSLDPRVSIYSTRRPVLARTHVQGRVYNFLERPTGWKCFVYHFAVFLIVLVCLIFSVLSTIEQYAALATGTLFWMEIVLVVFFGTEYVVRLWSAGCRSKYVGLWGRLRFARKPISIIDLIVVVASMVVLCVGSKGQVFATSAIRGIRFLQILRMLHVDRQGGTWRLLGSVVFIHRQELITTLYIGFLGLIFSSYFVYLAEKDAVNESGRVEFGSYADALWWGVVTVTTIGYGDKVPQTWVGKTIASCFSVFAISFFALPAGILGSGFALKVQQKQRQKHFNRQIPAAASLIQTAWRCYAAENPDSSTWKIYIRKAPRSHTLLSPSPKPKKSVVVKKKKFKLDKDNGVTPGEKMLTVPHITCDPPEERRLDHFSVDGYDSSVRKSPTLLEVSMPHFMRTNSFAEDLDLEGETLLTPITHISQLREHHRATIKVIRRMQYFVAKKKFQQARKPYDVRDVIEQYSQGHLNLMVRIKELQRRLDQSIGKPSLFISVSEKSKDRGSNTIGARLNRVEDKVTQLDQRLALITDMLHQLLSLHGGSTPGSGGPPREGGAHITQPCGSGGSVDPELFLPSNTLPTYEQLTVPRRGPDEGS
# Method in brief: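 assay system = KCNQ1-expressing CHO cells | medium = external bath solution at pH 7.4 | probe or stimulus = 2,000 ms depolarization, -90 to +40 mV | compound dosing = 10 µM final, single point | measured by = automated voltage clamp, amphotericin B perforated patch | measure = percent current increase versus pre-compound level | replication = duplicates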
# [2] = target: Potassium voltage-gated channel subfamily E member 1 (Homo sapiens) + Potassium voltage-gated channel subfamily KQT member 1 (Homo sapiens) (UniProt P15382+P51787); test: KCNQ1/KCNE1 complex potentiators, confirmation, selectivity assay for KCNQ1 potentiator project, thallium flux, CHO-K1 KCNQ1/E1 cells (AID 493186;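 active means mean duplicate activation above the buffer control mean plus 5 SD of those controls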); details: FluxOR thallium flux, at 10 µM
# Sequence of Potassium voltage-gated channel subfamily E member 1 (Homo sapiens) + Potassium voltage-gated channel subfamily KQT member 1 (Homo sapiens) (P51787 whole entry, looked up): as the sequence (P51787 whole entry, looked up) above
# Method in brief: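 Test system – CHO-K1 cells with KCNQ1/E1 · Measured by – FluxOR Tl+ flux fluorescence, kinetic read · Controls – buffer low control, R-L3 high control · Times – dye 90 min, compound 20 min, room temperature · Replication – duplicate wells per compound · Doses – one test concentration · Evaluation – fluorescence rise relative to baseline, as percent of R-L3 response above buffer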
Structure (SMILES),outcome [1],outcome [2]
Cc1ccc(OCC(=O)NNC(=S)NC(=O)c2ccc(Br)o2)c(C)c1,inactive,–
CC(C1CC2CCC1C2)n1c(-c2cccs2)n[nH]c1=S (stereo not given),inactive,inactive
Brc1ccccc1CN1CCN(Cc2c[nH]c3ccccc23)CC1,inactive,inactive
O=Cc1cc(N=Nc2ccccc2Cl)ccc1O,inactive,–
CCCc1nc2oc3c(NCCN(C)C)ncnc3c2c2c1CCCC2,inactive,inactive
Cc1cc(C)cc(N/C(N)=N/c2nc(C)cc(C)n2)c1,inactive,inactive
Cc1nc2c3cc(Cl)ccc3n(CCN3CCCCC3)c2s1,inactive,–
CN(C)CC(CCC(CN(C)C)C(O)(c1ccccc1)c1ccccc1)C(O)(c1ccccc1)c1ccccc1 (stereo not given),inactive,inactive
CC(=O)C1=C(S(=O)(=O)c2ccc(C)cc2)CS(=O)(=O)C1,inactive,–
c1ccc(-c2nc(NCc3ccco3)c3ccccc3n2)cc1,inactive,–
O=C(O)c1ccc(Cl)cc1Nc1nc2cc(Cl)ccc2o1,inactive,–
C=CCSc1nc2c(c(=O)[nH]c(=O)n2C)n1C/C=C(/C)Cl,inactive,inactive
Cc1ccc(/C=C/C(=O)c2ccc(O)cc2)cc1,inactive,–
COc1cc(NS(=O)(=O)c2ccc3ccccc3c2)c2ncccc2c1,inactive,inactive
Oc1c(Br)cc(Br)cc1C=Nc1ccc2[nH]ncc2c1,inactive,–
S=c1[nH]nc(-c2cc3c(s2)-c2ccccc2CC3)o1,inactive,–
CC1=NN(c2ccccc2)C(=O)/C1=C/c1c(O)n(-c2ccc(F)c(Cl)c2)[nH]c1=O,inactive,–
Cc1cccc(/C=N/NC(=O)c2cc(Br)ccc2O)n1,inactive,–
